Reference: PubChem BioAssay AID504347 (Broad Institute, 2011)
The source made the active and inactive calls.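 The calls were made as follows: active = fitted curve climbs past 10% caspase activation, relative to the positive control, at or below the top valid tested dose; inactive = the rest, including activity in the opposite direction.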

Key:
[1] = test system: MEF A1-2A-BIM cells, caspase-3/7 luminescence; assay: A1 inhibitor-induced caspase activation in BIM-primed MEFs, dose response, cell-based, MEF A1-2A-BIM, luminescence, dry powder, set 4 (AID 504347)
Method in brief: (§1)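 System: mouse embryonic fibroblasts co-expressing A1-2A-BIM construct / Amount: 2500 cells/well / Buffer or medium: RPMI-1640, 10% FBS / Schedule: 3 h compound at 37 °C, 1 h reagent at RT / Technique: Caspase-3/7 DEVD-luciferin luminescence / Evaluation: caspase activation indicated by luminescence increase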

[2] = as above; details: MEF A1-2A-BIM cells, caspase-3/7 luminescence; at 35 µM (top of the series)
Method in brief: as §1

| SMILES | AC10 [1] [µM] | caspase activation [2] |
| --- | --- | --- |
| Cc1ccc(Sc2c([N+](=O)[O-])c(=O)n(Cc3ccccc3)c3ccccc23)cc1 | 17.8 | – |
| O=c1c([N+](=O)[O-])c(Cl)c2ccccc2n1Cc1ccccc1 | 2.53 | – |
| Cn1c(=O)c([N+](=O)[O-])c(-n2cnc3ccccc32)c2ccccc21 | 8.18 | – |
| COCCn1c(=O)c([N+](=O)[O-])c(Sc2ccc(C)cc2)c2ccccc21 | 6.43 | – |
| Cc1ccc(Sc2c(Sc3ccc(C)cc3)c3ccccc3n(C)c2=O)cc1 | – | -0.138% (inactive) |
| C/C(=N\Nc1nc(N2CCCCC2)nc(N2CCCCC2)n1)c1ccc(F)cc1 | – | 0.602% (inactive) |
| O=C(COc1ccc(Cl)cc1Cl)NNc1nc(N2CCOCC2)nc(N2CCOCC2)n1 | 28.5 | – |
| COc1ccc(CCNc2nc(N3CCOCC3)nc(N3CCOCC3)n2)cc1OC | – | 4.68% (inactive) |
| O=c1[nH]c2ccccc2c(Cl)c1[N+](=O)[O-] | 2.8 | – |
| CCn1c(=O)c([N+](=O)[O-])c(Sc2ccc(C)cc2)c2ccccc21 | 15 | – |
| Cn1c(=O)c([N+](=O)[O-])c(Cl)c2ccccc21 | 0.96 | – |
| COCCn1c(=O)c(Sc2ccc(C)cc2)c(Sc2ccc(C)cc2)c2ccccc21 | 20.2 | – |
